Reference: ChEMBL document CHEMBL1152649, “Synthesis, cytotoxicity and human telomerase inhibition activities of a series of 1,2-heteroannelated anthraquinones and anthra[1,2-d]imidazole-6,11-dione homologues” (2009)
Active and inactive are the calls of the source. The calls are words filed in the database; no cut-off is given here.

How the values were obtained:
[1] = test system: OVCAR-8; test: Antiproliferative activity against human OVCAR8 cells assessed as cell growth at 10 uM; format: functional; details: read-out: Activity
Method in brief: (§1)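 NCI 60 cell line panel, single-dose screen (10^-5 M) run by the developmental therapeutics program protocol. Results are given as growth percent of treated cells relative to untreated control cells for each line.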

[2] = test system: Malme-3M; test: Antiproliferative activity against human MALME-3M cells assessed as cell growth at 10 uM; format: functional; details: read-out: Activity; method in brief: as §1
[3] = test system: PC-3; test: Antiproliferative activity against human PC3 cells assessed as cell growth at 10 uM; format: functional; details: read-out: Activity; method in brief: as §1
[4] = test system: TK-10; test: Antiproliferative activity against human TK10 cells assessed as cell growth at 10 uM; format: functional; details: read-out: Activity
Method in brief: (§2)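 NCI 60 cell line panel, single dose (10^-5 M), run per the Developmental Therapeutics Program protocol (one dose mean graph). Each result is the growth percentage of treated cells relative to untreated control cells.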

[5] = test system: CCRF-CEM; test: Antiproliferative activity against human CCRF-CEM cells assessed as cell growth at 10 uM; format: functional; details: read-out: Activity; method in brief: as §1
[6] = test system: A498; test: Antiproliferative activity against human A498 cells assessed as cell growth at 10 uM; format: functional; details: read-out: Activity; method in brief: as §1
[7] = test system: NCI/ADR-RES; test: Antiproliferative activity against human NCI/ADR-RES cells assessed as cell growth at 10 uM; format: functional; details: read-out: Activity; method in brief: as §1
[8] = test system: SNB-75; test: Antiproliferative activity against human SNB75 cells assessed as cell growth at 10 uM; format: functional; details: read-out: Activity; method in brief: as §2
[9] = test system: SF-295; test: Antiproliferative activity against human SF295 cells assessed as cell growth at 10 uM; format: functional; details: read-out: Activity; method in brief: as §1
[10] = test system: NCI-H226; test: Antiproliferative activity against human NCI-H226 cells assessed as cell growth at 10 uM; format: functional; details: read-out: Activity; method in brief: as §1
[11] = test system: SN12C; test: Antiproliferative activity against human SN12C cells assessed as cell growth at 10 uM; format: functional; details: read-out: Activity; method in brief: as §1
[12] = test system: EKVX; test: Antiproliferative activity against human EKVX cells assessed as cell growth at 10 uM; format: functional; details: read-out: Activity; method in brief: as §1
[13] = test system: OVCAR-4; test: Antiproliferative activity against human OVCAR4 cells assessed as cell growth at 10 uM; format: functional; details: read-out: Activity; method in brief: as §1
[14] = test system: LOX IMVI; test: Antiproliferative activity against human LOXIMVI cells assessed as cell growth at 10 uM; format: functional; details: read-out: Activity; method in brief: as §1
[15] = test system: A549; test: Antiproliferative activity against human A549 cells assessed as cell growth at 10 uM; format: functional; details: read-out: Activity; method in brief: as §1
[16] = Cytotoxicity against human H1299 cells at 10 uM after 48 hrs by MTT assay; format: functional; details: NCI-H1299, 48 h
Method in brief: (§3)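 H1299 non-small cell lung cancer cells were grown in RPMI 1640 with 10% FBS, penicillin and streptomycin at 37 °C under 5% CO2. About 2 × 10³ cells per well were seeded and left 24 h. Compounds were dissolved fresh in DMSO, diluted into complete medium and applied for 48 h. MTT was then added for 4 h at 37 °C, followed by lysis buffer (20% SDS, 50% DMF) for 16 h, and absorbance was read at 550 nm.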

[17] = biological target: Telomerase reverse transcriptase (Homo sapiens) (UniProt O14746); test: Inhibition of TERT in human H1299 cells assessed as residual transcriptional activity at 1 uM after 24 hrs by SEAP reporter gene assay; values are per cent of control
Sequence of Telomerase reverse transcriptase (Homo sapiens) (O14746 whole entry): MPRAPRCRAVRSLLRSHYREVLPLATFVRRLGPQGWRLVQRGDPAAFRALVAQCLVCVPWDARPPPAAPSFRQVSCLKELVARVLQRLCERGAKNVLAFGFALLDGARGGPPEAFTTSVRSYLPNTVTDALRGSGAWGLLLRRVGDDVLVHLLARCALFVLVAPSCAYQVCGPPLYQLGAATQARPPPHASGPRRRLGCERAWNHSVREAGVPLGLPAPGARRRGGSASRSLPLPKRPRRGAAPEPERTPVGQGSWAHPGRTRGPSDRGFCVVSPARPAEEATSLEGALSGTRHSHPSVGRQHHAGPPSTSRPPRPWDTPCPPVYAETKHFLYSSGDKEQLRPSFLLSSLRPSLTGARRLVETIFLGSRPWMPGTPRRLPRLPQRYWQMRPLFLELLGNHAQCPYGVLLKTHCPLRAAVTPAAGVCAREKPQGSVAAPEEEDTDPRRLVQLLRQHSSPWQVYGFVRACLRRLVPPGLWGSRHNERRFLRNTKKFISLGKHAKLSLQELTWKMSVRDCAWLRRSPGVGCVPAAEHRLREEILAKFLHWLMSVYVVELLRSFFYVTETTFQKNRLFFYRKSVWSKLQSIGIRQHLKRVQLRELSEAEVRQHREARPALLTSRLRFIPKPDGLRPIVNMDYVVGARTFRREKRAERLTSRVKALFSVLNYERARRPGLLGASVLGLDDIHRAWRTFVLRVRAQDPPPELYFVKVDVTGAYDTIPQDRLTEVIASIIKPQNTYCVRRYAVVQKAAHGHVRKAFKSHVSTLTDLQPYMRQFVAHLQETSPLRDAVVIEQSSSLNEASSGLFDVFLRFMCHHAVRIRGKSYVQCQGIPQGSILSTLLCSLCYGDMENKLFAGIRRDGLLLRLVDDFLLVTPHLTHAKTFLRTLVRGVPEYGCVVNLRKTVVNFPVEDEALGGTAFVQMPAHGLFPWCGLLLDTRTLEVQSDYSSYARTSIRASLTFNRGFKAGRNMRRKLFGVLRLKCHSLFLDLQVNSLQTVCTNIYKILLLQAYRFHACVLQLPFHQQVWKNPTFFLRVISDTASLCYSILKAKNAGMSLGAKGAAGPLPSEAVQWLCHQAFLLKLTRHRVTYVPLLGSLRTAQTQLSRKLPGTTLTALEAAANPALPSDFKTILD

[18] = test system: DU-145; test: Antiproliferative activity against human DU145 cells assessed as cell growth at 10 uM; format: functional; details: read-out: Activity; method in brief: as §1
[19] = test system: MDA-MB-231; test: Antiproliferative activity against human MDA-MB-231 cells assessed as cell growth at 10 uM; format: functional; details: read-out: Activity; method in brief: as §1
[20] = test system: HL-60(TB); test: Antiproliferative activity against human HL-60(TB) cells assessed as cell growth at 10 uM; format: functional; details: read-out: Activity
Method in brief: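 NCI Developmental Therapeutics Program 60-cell-line one-dose screen at 10^-5 M. Readout is growth percentage of treated cells relative to untreated control cells.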

[21] = test system: U-251; test: Antiproliferative activity against human U251 cells assessed as cell growth at 10 uM; format: functional; details: read-out: Activity; method in brief: as §2
[22] = test system: UACC-62; test: Antiproliferative activity against human UACC62 cells assessed as cell growth at 10 uM; format: functional; details: read-out: Activity; method in brief: as §2
[23] = test system: NCI-H522; test: Antiproliferative activity against human NCI-H522 cells assessed as cell growth at 10 uM; format: functional; details: read-out: Activity; method in brief: as §1
[24] = test system: OVCAR-5; test: Antiproliferative activity against human OVCAR5 cells assessed as cell growth at 10 uM; format: functional; details: read-out: Activity; method in brief: as §1
[25] = test system: HCT-116; test: Antiproliferative activity against human HCT116 cells assessed as cell growth at 10 uM; format: functional; details: read-out: Activity; method in brief: as §1
[26] = test system: T47D; test: Antiproliferative activity against human T47D cells assessed as cell growth at 10 uM; format: functional; details: read-out: Activity; method in brief: as §2
[27] = biological target: Telomerase reverse transcriptase (Homo sapiens) (UniProt O14746); test: Inhibition of TERT in human H1299 cells assessed as residual transcriptional activity at 10 uM after 24 hrs by SEAP reporter gene assay; values are per cent of control
[28] = test system: HT-29; test: Antiproliferative activity against human HT-29 cells assessed as cell growth at 10 uM; format: functional; details: read-out: Activity; method in brief: as §1
[29] = test system: HCC 2998; test: Antiproliferative activity against human HCC2998 cells assessed as cell growth at 10 uM; format: functional; details: read-out: Activity; method in brief: as §1
[30] = test system: UO-31; test: Antiproliferative activity against human UO31 cells assessed as cell growth at 10 uM; format: functional; details: read-out: Activity; method in brief: as §2
[31] = test system: UACC-257; test: Antiproliferative activity against human UACC257 cells assessed as cell growth at 10 uM; format: functional; details: read-out: Activity; method in brief: as §2
[32] = test system: SK-MEL-2; test: Antiproliferative activity against human SK-MEL-2 cells assessed as cell growth at 10 uM; format: functional; details: read-out: Activity; method in brief: as §1
[33] = test system: OVCAR-3; test: Antiproliferative activity against human OVCAR-3 cells assessed as cell growth at 10 uM; format: functional; details: read-out: Activity; method in brief: as §1
[34] = test system: SF-268; test: Antiproliferative activity against human SF268 cells assessed as cell growth at 10 uM; format: functional; details: read-out: Activity; method in brief: as §1
[35] = test system: HCT-15; test: Antiproliferative activity against human HCT15 cells assessed as cell growth at 10 uM; format: functional; details: read-out: Activity; method in brief: as §1
[36] = Cytotoxicity against human H1299 cells at 100 uM after 48 hrs by MTT assay; format: functional; details: NCI-H1299, 48 h; method in brief: as §3
[37] = biological target: Telomerase reverse transcriptase (Homo sapiens) (UniProt O14746); test: Inhibition of telomerase in human H1299 cells up to 100 uM by TRAP assay; format: cell-based
Method in brief: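 PCR-based telomeric repeat amplification protocol (TRAP). The telomerase source was total lysate of H1299 lung cancer cells, with protein measured against BSA standards. Controls were extract without inhibitor and RNase A-treated extract.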

[38] = test system: SK-MEL-28; test: Antiproliferative activity against human SK-MEL-28 cells assessed as cell growth at 10 uM; format: functional; details: read-out: Activity; method in brief: as §1
[39] = test system: SF-539; test: Antiproliferative activity against human SF539 cells assessed as cell growth at 10 uM; format: functional; details: read-out: Activity; method in brief: as §1
[40] = test system: M14; test: Antiproliferative activity against human M14 cells assessed as cell growth at 10 uM; format: functional; details: read-out: Activity; method in brief: as §1
[41] = test system: COLO 205; test: Antiproliferative activity against human COLO205 cells assessed as cell growth at 10 uM; format: functional; details: read-out: Activity; method in brief: as §1
[42] = Cytotoxicity against human H1299 cells at 1 uM after 48 hrs by MTT assay; format: functional; details: NCI-H1299, 48 h; method in brief: as §3
[43] = Antiproliferative activity against human Hs 578T cells assessed as cell growth at 10 uM; format: functional; details: read-out: Activity; method in brief: as §1
[44] = test system: MOLT-4; test: Antiproliferative activity against human MOLT4 cells assessed as cell growth at 10 uM; format: functional; details: read-out: Activity; method in brief: as §1
[45] = test system: SNB-19; test: Antiproliferative activity against human SNB19 cells assessed as cell growth at 10 uM; format: functional; details: read-out: Activity; method in brief: as §1

Which growth at 10 µM [1] does the source give for `CN(C)c1ccc(-c2nc3ccc4c(c3[nH]2)C(=O)c2ccccc2C4=O)cc1` here?
Its growth at 10 µM is 111%.

What about the growth at 10 µM [2] of the same compound?
Its growth at 10 µM is 110%.

What about the growth at 10 µM [3] of the same compound?
The growth at 10 µM was 82.4%.

What about the growth at 10 µM [4] of the same compound?
Its growth at 10 µM is 116%.

And the growth at 10 µM [5]?
Its growth at 10 µM is 63.9%.

And the growth at 10 µM [6]?
Its growth at 10 µM is 86.1%.

And the growth at 10 µM [7]?
The growth at 10 µM was 108%.

And the growth at 10 µM [8]?
The growth at 10 µM was 93.1%.

And the growth at 10 µM [9]?
The growth at 10 µM was 159%.

What about the growth at 10 µM [10] of the same compound?
The growth at 10 µM was 89.3%.

What about the growth at 10 µM [11] of the same compound?
Its growth at 10 µM is 94.5%.

What about the growth at 10 µM [12] of the same compound?
Its growth at 10 µM is 91.9%.

And the growth at 10 µM [13]?
The growth at 10 µM was 98.3%.

And the growth at 10 µM [14]?
Its growth at 10 µM is 90.5%.

What about the growth at 10 µM [15] of the same compound?
Its growth at 10 µM is 113%.

What about the viability at 10 µM [16] of the same compound?
Its viability at 10 µM is 62%.

And the residual activity [17]?
The residual activity was 92%.

What about the growth at 10 µM [18] of the same compound?
Its growth at 10 µM is 99.9%.

What about the growth at 10 µM [19] of the same compound?
Its growth at 10 µM is 94.4%.

What about the growth at 10 µM [20] of the same compound?
Its growth at 10 µM is 89.7%.

What about the growth at 10 µM [21] of the same compound?
The growth at 10 µM was 102%.

What about the growth at 10 µM [22] of the same compound?
Its growth at 10 µM is 85.8%.

What about the growth at 10 µM [23] of the same compound?
The growth at 10 µM was 87.1%.

What about the growth at 10 µM [24] of the same compound?
The growth at 10 µM was 117%.

What about the growth at 10 µM [25] of the same compound?
Its growth at 10 µM is 100%.

What about the growth at 10 µM [26] of the same compound?
The growth at 10 µM was 119%.

What about the residual activity [27] of the same compound?
The residual activity was 73%.

What about the growth at 10 µM [28] of the same compound?
The growth at 10 µM was 105%.

And the growth at 10 µM [29]?
Its growth at 10 µM is 109%.

What about the growth at 10 µM [30] of the same compound?
Its growth at 10 µM is 75.5%.

And the growth at 10 µM [31]?
Its growth at 10 µM is 103%.

And the growth at 10 µM [32]?
The growth at 10 µM was 73.2%.

What about the growth at 10 µM [33] of the same compound?
Its growth at 10 µM is 111%.

What about the growth at 10 µM [34] of the same compound?
Its growth at 10 µM is 95.4%.

What about the growth at 10 µM [35] of the same compound?
Its growth at 10 µM is 107%.

And the viability at 100 µM [36]?
Its viability at 100 µM is 22%.

What about the inhibition [37] of the same compound?
Its inhibition is “inactive”.

And the growth at 10 µM [38]?
Its growth at 10 µM is 96.8%.

And the growth at 10 µM [39]?
Its growth at 10 µM is 111%.

What about the growth at 10 µM [40] of the same compound?
The growth at 10 µM was 113%.

What about the growth at 10 µM [41] of the same compound?
The growth at 10 µM was 208%.

And the viability at 1 µM [42]?
Its viability at 1 µM is 88%.

And the growth at 10 µM [43]?
The growth at 10 µM was 109%.

What about the growth at 10 µM [44] of the same compound?
The growth at 10 µM was 101%.

And the growth at 10 µM [45]?
Its growth at 10 µM is 127%.
